Assay outcomes: PubChem BioAssay, several laboratories
CSN deneddyl inh: inhibitors of CSN-mediated cullin deneddylation, primary screen, biochemical, fluorescence polarization, uHTS. COP9 signalosome complex subunit 5 (Homo sapiens), Q92905. Purified CSN, SCF-Nedd8-OG deneddylation. inhibition, % at 12.5 µM. 360,000 compounds, 0.38% hits. AID 651999, 2013;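 active means pattern-corrected inhibition above about 35%, with an unprinted fluorescence ratio check between 0.5 and 1.5, limit read from the data, passing the limit was not always enough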;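 further: 0% = enzyme with substrate and 100% = substrate without enzyme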
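Test system: purified human Csn5 enzyme expressed in HEK293T cells. Amount: 0.24 nM enzyme. Reagent: SCFSkp2-Nedd8OG substrate at 10 nM final. Schedule: 90 min incubation of compound, enzyme and substrate at room temperature. Detection: fluorescence polarization. Read-out: % inhibition of substrate cleavage by Csn5.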
TPT1 inhibitor: Candida albicans TPT1 enzyme inhibitors, primary screen, biochemical, fluorescence polarization | tRNA 2'-phosphotransferase TPT1 (Candida albicans SC5314) | recombinant caTPT1, FP RNA substrate dephosphorylation | inhibition, % at 5 µM | 300,000 compounds, 0.81% hits;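 active means inhibition above the mean of all tested compounds plus 3 SD, set per screening campaign, cut at about 24% in these data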;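 further: plate controls were DMSO alone for no effect and ferristatin control at 100 nM for full effect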
CRFR2-BP antag: antagonists of CRF-BP/CRF-R2 complex, primary screen, cell-based, HEK293, calcium dye fluorescence, uHTS; CRF-induced calcium fluorescence; 350,000 compounds, 0.59% hits; AID 588475, 2011; inhibition, % at 11.8 µM;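 active means inhibition of the ligand-induced calcium signal above about 50% at the single tested concentration, limit read from the data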
Rpn11 block: Rpn11 (PSMD14) deubiquitinase inhibitors, primary screen, biochemical, fluorescence polarization, uHTS. 26S proteasome non-ATPase regulatory subunit 14 (Homo sapiens), O00487. human 26S proteasome, Ub4-pepOG fluorescence polarization; 20S core pre-blocked with epoxomicin. calls only at 20 µM. 360,000 compounds, 0.59% hits;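 active means inhibition at 20 µM, scaled to each plate's controls, above about 33%, limit read from the data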
CRFR2-BP ag: agonists of CRF-BP/CRF-R2 complex, primary screen, cell-based, HEK293, calcium dye fluorescence, uHTS; activation, % at 13.2 µM; CRF-binding protein / CRF receptor 2 complex (human); 350,000 compounds, 0.46% hits; calcium dye fluorescence (FLIPR); percent of saturating CRF peptide response;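 active means activation of at least 50%, plus an integration ratio under a set limit after plate pattern correction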;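 further: plate controls were neutral control wells without compound for no effect and CRF at EC100 for full effect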
HNF4A DNA FP: change in binding of human HNF4A to DNA, primary screen, biochemical, fluorescence polarization, FITC-DNA. Hepatocyte nuclear factor 4-alpha (Homo sapiens), P41235. 1 h. activity change, % at 10 µM. 360,000 compounds, 0.3% hits; in the data active means activity change above about 30%, passing the limit was not always enough
Target sequence (P41235 whole entry, looked up): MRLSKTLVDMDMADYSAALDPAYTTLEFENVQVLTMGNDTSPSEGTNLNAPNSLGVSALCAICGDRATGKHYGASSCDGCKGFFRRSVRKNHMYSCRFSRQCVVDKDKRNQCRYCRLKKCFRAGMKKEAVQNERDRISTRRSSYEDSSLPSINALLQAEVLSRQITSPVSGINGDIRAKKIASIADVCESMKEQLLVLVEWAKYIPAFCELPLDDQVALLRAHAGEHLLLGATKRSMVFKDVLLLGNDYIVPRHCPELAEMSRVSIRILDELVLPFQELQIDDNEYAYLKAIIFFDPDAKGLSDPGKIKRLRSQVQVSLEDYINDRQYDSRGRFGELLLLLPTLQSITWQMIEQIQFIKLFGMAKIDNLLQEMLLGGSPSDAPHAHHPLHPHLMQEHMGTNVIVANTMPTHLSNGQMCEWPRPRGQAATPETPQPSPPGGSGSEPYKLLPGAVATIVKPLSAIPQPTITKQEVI
Rpn11 inh conf: Rpn11 (PSMD14) deubiquitinase inhibitors, confirmation, biochemical, fluorescence polarization, single concentration | shares compounds with Rpn11 block | purified human 26S proteasome, Ub4-pepOG fluorescence polarization; proteasome pretreated with epoxomicin | AID 602318, 2012 | 1,900 compounds, 29% hits | inhibition, % at 20 µM
MMP-2 counter: MMP-2 enzyme inhibition, confirmation, counter-screen for RPN11 inhibitor project, biochemical, fluorescence, single concentration; shares compounds with Rpn11 block; recombinant MMP-2, FRET peptide cleavage fluorescence; inhibition, % at 20 µM; 1,900 compounds, 4% hits;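 further: human MMP-2 activated beforehand with APMA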
Thrombin FP: bovine thrombin protease inhibition, confirmation, counter-screen for Rpn11 inhibitor project, biochemical, fluorescence polarization, single concentration; bovine thrombin cleavage of Ub4-pepOG; 1,900 compounds, 13% hits; inhibition, % at 20 µM; shares compounds with Rpn11 block;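 active means mean inhibition at least 40% at 20 µM, or signal 3 deviations below plate average, so some actives read negative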;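 further: plate controls were thrombin with DMSO for no effect and buffer wells lacking thrombin for full effect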
* hit, by the source's call; i = inactive; · = not tested or not shown; + = active, no number. Most compounds without a hit are left out; they make up all but 2.3% or so of the library. Unless noted, no stated cut-off is given here; in the data, active means inhibition above about 40%; inactive means the rest.

SMILES | CSN deneddyl inh | TPT1 inhibitor | CRFR2-BP antag | Rpn11 block | CRFR2-BP ag | HNF4A DNA FP | Rpn11 inh conf | MMP-2 counter | Thrombin FP
Cc1cc2ncn(/N=C/c3ccc([N+](=O)[O-])o3)c2cc1C | 11 | -3 | -48 | + | 6 | 7 | 50* | -22 | 20
Cc1ccc(NC(=O)CN2C(=O)N/C(=C\c3cccnc3)C2=O)cc1 | -6 | 0 | -14 | i | 2 | 1 | · | · | ·
CN(C)CCCNc1nc2cc(-c3ccc4c(ccn4C)c3)sc2c(=O)n1C | 8 | · | · | + | · | 5 | 18 | 7 | -15
CSc1ccc(/C=N/NC(=O)c2ccc(C)c(C)c2)cc1 | 10 | -3 | 6 | + | 1 | -1 | 25 | 38 | 7
COc1ccc(-c2csc(Cc3nnc4n3CCCCC4)n2)cc1OC | -1 | 2 | 30 | i | -1 | -1 | · | · | ·
CC(=O)Nc1ccc(S(=O)(=O)Nc2cccc(-n3c(C)nc4ccccc4c3=O)c2)cc1 | -6 | -1 | -5 | i | 0 | 4 | · | · | ·
COc1ccc(OC)c(N=C(C)C2=C(O)COC2=O)c1 | 2 | -7 | -1 | + | 1 | 22 | -13 | -56 | -9
CCCc1cc(C(F)(F)F)c(C#N)c(=O)[nH]1 | 2 | 0 | 4 | i | 0 | 0 | · | · | ·
COc1ccc2c(c1)CCC1C2=NN(/C(C)=C/C(C)=O)C1c1cccc(F)c1 (stereo unspecified) | 15 | 14 | 8 | + | 0 | 76* | 23 | 8 | 17
COc1ccccc1NC(=O)c1ccccc1NS(=O)(=O)c1cccs1 | -4 | 0 | 9 | i | -2 | -3 | · | · | ·
COc1ccccc1C1CC(c2ccc(NS(C)(=O)=O)cc2)=NN1S(=O)(=O)c1ccccc1 (stereo unspecified) | -2 | -2 | 5 | i | -3 | 0 | · | · | ·
CCNc1nc(Oc2ccc(F)cc2)cc(C(F)(F)F)n1 | -3 | 0 | -3 | i | -3 | -2 | · | · | ·
Cc1ccc(CNC(=O)c2ccc(N3CCC4(CC3)CC(c3cccc(Br)c3)=NO4)c(NC(=O)c3cccc(C)c3)c2)cc1 | 11 | 7 | -4 | + | 2 | 14 | 7 | -1 | 9
CC(C)c1ccc(NC(=O)COc2ccc(F)cc2C(=O)c2cnn(-c3ccccc3)c2)cc1 | -8 | 4 | -44 | i | -2 | -1 | · | · | ·
COC(=O)c1[nH]c2ccc(C)cc2c1NC(=O)CN1CCCc2ccccc21 | 2 | 15 | -12 | + | 7 | 11 | 48* | -143 | 7
CC(C)=CCC/C(C)=C/CNC(=O)C[C@H]1C[C@H](C(=O)N2CCCCC2)[C@@]2(CCc3ccccc3)c3[nH]c4cc(-c5ccco5)ccc4c3CCN2C1=O | 18 | · | 6 | + | 2 | 15 | 15 | 3 | 3
Cc1ccc(/C(=N\O)c2oc3c(C)c4oc(=O)cc(C)c4cc3c2C)cc1 | 6 | -4 | 11 | i | -1 | -2 | · | · | ·
Clc1ccc(OCc2nn3c(-c4ccco4)nnc3s2)c(Cl)c1 | 19 | 0 | 0 | + | -1 | -14 | 27 | 6 | 7
CCOC(=O)C1=C(C)N=c2s/c(=C\c3ccc(OCC(=O)O)cc3)c(=O)n2C1c1ccc(Cl)cc1 (stereo unspecified) | 32 | · | 4 | + | 3 | 6 | 91* | -11 | 20
